From PubChem BioAssay
NTR1 ag: NTR1 (human) agonism; P30989; actives 0.17% (n = 330,000); NTR1-U2OS beta-arrestin-GFP spot imaging, agonist mode; AID 493036; activation, % at 20 µM;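 active = activation at or above 40% of the spot to cytoplasm intensity ratio, with at least 20 cells analyzed; inconclusive = wells under 20 cells, flagged as cytotoxic or low count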
MC4R ag barr: activates human MC4R beta-arrestin recruitment; U2OS MC4R beta-arrestin complementation, luminescence; percent of melanotan II response, DMSO zero; activation, % at 8.9 µM; actives 0.98% (n = 360,000); AID 540308;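 active = activation above a per-plate cutoff, the mean activation of sample wells on that plate plus 3 SD, cut at about 8% in these data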
Target sequence (P32245 whole entry, looked up): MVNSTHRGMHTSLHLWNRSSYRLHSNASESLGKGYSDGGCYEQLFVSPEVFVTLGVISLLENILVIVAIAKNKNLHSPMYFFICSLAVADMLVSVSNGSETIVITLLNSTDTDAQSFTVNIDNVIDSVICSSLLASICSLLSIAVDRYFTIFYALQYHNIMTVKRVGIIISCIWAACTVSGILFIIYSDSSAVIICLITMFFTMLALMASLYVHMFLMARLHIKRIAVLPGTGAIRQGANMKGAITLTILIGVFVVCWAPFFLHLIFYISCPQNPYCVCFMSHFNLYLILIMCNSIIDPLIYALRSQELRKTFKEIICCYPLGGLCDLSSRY
AI-2 QS mod: modulates the Vibrio harveyi AI-2 quorum sensing system | Vibrio harveyi JMH597 AI-2 luminescence/OD600 ratio, 9 h; active compounds read low; strain lacks LuxN and CqsS sensors; 0 = neutral-control median | activity change, % at 7.5 µM | actives 0.4% (n = 300,000); in the data active = activity change below about -75%, passing the limit was not always enough; inconclusive = no clear call, values can overlap the other calls;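 also: luminescence divided by OD600 gain over 9 h not by final OD600 alone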
MC4R antagonist: blocks human MC4R cAMP signaling | inhibition, % at 6.5 µM | MC4R-expressing cells, MTII-stimulated cAMP, LANCE TR-FRET | AID 540295 | actives 0.48% (n = 360,000);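 active = inhibition above its plate's cutoff, the mean of tested wells on that plate plus 3 SD, cut at about 29% in these data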
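Assay system: U2OS-MC4R stable cell line; Also added: Melanotan II; Technique: Eu-cAMP/anti-cAMP TR-FRET, emission 671 nm; Times: 30-min compound, 1-h challenge, 1-h detection, room temperature.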
Of the large screens only hits and unclear results are named; the others gave an inactive call. Hits are enriched below; roughly 1.8% of the tested compounds scored in any of these assays.

CCCn1c(CCNc2nc(-c3ccc(Cl)c([N+](=O)[O-])c3)cs2)nc2cc(Cl)c(Cl)cc21	none
O=C(COC(=O)c1cccc(F)c1)NC(=O)NCc1ccccc1	none (no result: AI-2 QS mod)
Cc1ccc(-c2cc(C(=O)Nc3ccncc3)c3ccccc3n2)cc1	MC4R ag barr 8.9
Cc1ccn(S(=O)(=O)c2ccc(N3CCCC3=O)cc2)n1	none
COC(=O)C1(C(F)(F)F)C2C=CC(C2)N1S(=O)(=O)c1ccc(C)cc1 (stereo not given)	none
Nc1nonc1-n1nnc(C(=O)N/N=C/c2cccc(Cl)c2)c1CSc1ccc(Cl)cc1	none
O=[N+]([O-])c1cccc(C(=Nc2ccccc2Cl)NO)c1	AI-2 QS mod -90.9
COc1cc(NC(=O)CSc2nc3c(c(=O)n(C)c(=O)n3C)n2C)cc(OC)c1	none
COc1ccc(C(=O)CC(=O)Nc2ccc([N+](=O)[O-])cc2)cc1	AI-2 QS mod -90
COC(=O)c1ccc(N2CCN(C)CC2)c(NC(=O)c2ccc(Br)o2)c1	none
O=C(Nc1ccc(O)c(-c2nc3ccccc3s2)c1)c1cc(=O)c2ccccc2o1	none
COc1ccccc1NC(=O)COC(=O)c1ccc(N2CCCC2=O)cc1	none (no result: AI-2 QS mod)
Cc1ccc(CSc2nc3ccncc3[nH]2)cc1	AI-2 QS mod -77
C=CCNCC(=O)N1N=C(c2ccc3ccccc3c2)CC1c1ccc(OC)cc1 (stereo not given)	MC4R ag barr 8.9
CC(=O)Nc1ccc(C(=O)Cn2nnc3ccccc3c2=O)cc1	none
COc1ccc(-c2sc3ccccc3c2-c2ccc(OCCN3CCCCC3)cc2)cc1	none (no result: AI-2 QS mod)
Cc1c(Br)cnn1C(C)C(=O)N1CCN(c2ccccc2F)CC1 (stereo not given)	none (no result: AI-2 QS mod)
CC(=O)Nc1cc(-c2cccc(F)c2)cn2c(-c3ccccc3)cnc12	MC4R ag barr 9.4 (no result: NTR1 ag, AI-2 QS mod)
C/C(=C\C(=O)OCCCCCCCCC(=O)O)C[C@@H]1OC[C@H](C[C@@H]2O[C@H]2[C@@H](C)[C@H](C)O)[C@@H](O)[C@H]1O	AI-2 QS mod -173
Cc1ccc(Nc2ccccc2)cc1	none
CC(C)(C)c1ccc(C(=O)c2cn[nH]c2-c2ccccc2O)cc1	AI-2 QS mod -92
CS(=O)(=O)c1ccc(Cl)c(NC(=O)c2cc(=O)[nH]c3ccc(S(=O)(=O)N4CCOCC4)cc23)c1	none
CCc1nnc(SCC(=O)Nc2nc(C)c(C(=O)N(C)C)s2)n1CC	none
CCCN(CCC)Cc1c(C(=O)N/N=C/CCc2ccccc2)nnn1-c1nonc1N	MC4R ag barr 9.2
O=C(N/N=C/c1ccc(O)cc1O)C(=O)N/N=C/c1ccc(O)cc1O	AI-2 QS mod -86
COc1cc(/C=N/Nc2cc(C)nc(NS(=O)(=O)c3ccc(C)cc3)n2)ccc1O	none (no result: NTR1 ag)
Cc1cc(C)nc(Nc2nc(C(N)Cc3ccc(F)cc3)cs2)n1 (stereo not given)	none (no result: NTR1 ag, AI-2 QS mod)
O=C(N/N=C/c1ccco1)c1cc(Br)ccc1OCc1ccccc1	MC4R ag barr 9.4
Cc1nc(N/N=C/c2ccc(Br)cc2)cc(N2CCOCC2)n1	MC4R ag barr 8.3
O=C(NCc1cccs1)Nc1cccc(Cl)c1	AI-2 QS mod -91
Oc1c(CN2CCc3ccccc3C2)cc(Cl)c2cccnc12	AI-2 QS mod -89
COc1ccccc1CC1(C)C(=O)Nc2ccc(S(=O)(=O)NC3CCCCC3)cc21 (stereo not given)	none (no result: NTR1 ag, AI-2 QS mod)
Nc1nonc1-n1nnc(C(=O)N/N=C/c2ccccc2)c1CSc1ccc(Cl)cc1	MC4R ag barr 9.1
CC(Oc1ccccc1)C(=O)N1CCC2(CC1)Oc1ccc(Cl)cc1C(=O)C21CC(c2ccccc2)=NO1 (stereo not given)	none (no result: MC4R ag barr, MC4R antagonist)
Cc1cccc(C(=O)OCC(=O)N(CC(C)C)c2c(N)n(Cc3ccccc3)c(=O)[nH]c2=O)c1C	none (no result: AI-2 QS mod)
CCC[C@@H](CN1CCC[C@H]1CN1C(N)=NC[C@@H]1Cc1ccccc1)N1C[C@@H]([C@H](C)CC)N(CCCC2CCCC2)C1=N	MC4R antagonist 39 (no result: AI-2 QS mod)
CC(=O)Nc1cc(-c2cccc(F)c2)cn2c(-c3ccc(S(C)(=O)=O)cc3)cnc12	none (no result: NTR1 ag, AI-2 QS mod)
O=C(Cc1n[nH]c(=O)c2ccccc12)OCC(=O)c1ccccc1	none (no result: AI-2 QS mod)
O=C(Nc1ccc(Nc2ccccc2)cc1)c1ccc(Br)o1	AI-2 QS mod -92
CCOc1cc(C)c(S(=O)(=O)Nc2ccc(F)cc2)cc1C	MC4R ag barr 15.7
OC(Cc1ccnc2ccccc12)C(Cl)(Cl)Cl (stereo not given)	none (no result: NTR1 ag, AI-2 QS mod)
O=C(Nc1cnn(Cc2ccc(F)cc2)c1)c1cc2nc(-c3ccco3)cc(C(F)(F)F)n2n1	MC4R ag barr 9.2
CCN(CC)S(=O)(=O)c1cccc(NC(=O)Nc2cccc(C(F)(F)F)c2)c1	NTR1 ag 41
CC(C)(C)OC(=O)NCCCC[C@H](NC(=O)c1nc[nH]c1C(=O)NCC(=O)OCc1ccccc1)C(=O)OC(C)(C)C	none
Cc1cnc(NC(=O)C2CC(=O)N(c3cccc(Cl)c3)C2)s1 (stereo not given)	none
COc1cc(C(=O)OCC(=O)NCc2ccc(F)cc2)ccc1OCC(C)C	MC4R ag barr 8.3
Cn1cc([N+](=O)[O-])c(C(=O)Nc2ccc(-c3nc4ccccc4o3)cc2)n1	MC4R ag barr 13
CCN(C(=O)COC(=O)c1n[nH]c2ccccc12)c1ccccc1	none (no result: AI-2 QS mod)
CC1CC(=O)c2c(cc3c(-c4c(O)cc(O)c5c(O)c6c(cc45)OC(C)CC6=O)c(O)cc(O)c3c2O)O1 (stereo not given)	AI-2 QS mod -81.7, MC4R antagonist 65.2
Cn1cc(-c2cnc3c(NC=O)cc(-c4cccc(C(F)(F)F)c4)cn23)cn1	none (no result: NTR1 ag, AI-2 QS mod)
O=C(NCc1n[nH]c(=O)c2ccccc12)C1CC(=O)N(c2ccc(Cl)cc2)C1 (stereo not given)	none
Cc1cc(C)cc(N2C(=O)C=CC2=O)c1	MC4R antagonist 33 (no result: NTR1 ag, AI-2 QS mod)
COc1ccc(CN(C)C(=O)c2ccc(NS(=O)(=O)c3ccc4[nH]c(=O)[nH]c4c3)cc2)c(OC)c1OC	none (no result: AI-2 QS mod)
O=C(Nc1ccccc1)Nc1ccc(Cl)c([N+](=O)[O-])c1	AI-2 QS mod -102.0
CN(CC(=O)Nc1ccc(F)c(F)c1F)C(=O)CC1CCCCC1	none (no result: AI-2 QS mod)
Cc1ccc(NC(=O)COC(=O)C2CCC2)cc1S(=O)(=O)N1CCCCC1	none
CS(=O)(=O)N1CCN(Cc2cc(=O)n3ccsc3n2)CC1	none
COc1cccc(Oc2ccc(C(F)(F)F)cc2NC(=O)CN2C(=O)NC3(CCCC3)C2=O)c1	none (no result: AI-2 QS mod)
O=C(Oc1ccc(-c2cnc3ccccc3n2)cc1)c1cc([N+](=O)[O-])ccc1Cl	MC4R antagonist 29
COc1ccc(N2CCN(S(=O)(=O)c3ccc(Cl)c(C(F)(F)F)c3)CC2)cc1	MC4R ag barr 8.5
CCc1ccc(OCC(=O)NNC(=S)NC(=O)C2CC2)c(Br)c1	AI-2 QS mod -85
O=C(CSc1nnc(COc2ccc(Cl)cc2)o1)Nc1nccs1	none (no result: NTR1 ag, AI-2 QS mod)
